Source: the M2OR odorant receptor database

How the values were obtained:
Conditions in all cases: stereoisomer not certain
[1] = target: T1, OR51L1 (Homo sapiens) (UniProt Q8NGJ5)
T1 sequence (whole entry): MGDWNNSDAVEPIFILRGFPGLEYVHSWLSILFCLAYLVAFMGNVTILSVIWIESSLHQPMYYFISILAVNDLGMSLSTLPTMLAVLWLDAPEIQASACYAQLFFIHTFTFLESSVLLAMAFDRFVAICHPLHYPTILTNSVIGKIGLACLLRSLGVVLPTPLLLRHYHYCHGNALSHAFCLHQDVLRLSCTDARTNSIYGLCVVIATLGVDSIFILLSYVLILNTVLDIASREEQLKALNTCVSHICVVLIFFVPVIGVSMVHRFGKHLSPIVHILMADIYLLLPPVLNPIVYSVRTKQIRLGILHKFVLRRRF
Procedure, shortened: (§1)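 Transient luciferase assays in mammalian cell lines were common, though methods varied by source. The values come from published papers and their supplementary material, with extra details from the original authors when needed. Responsive refers to a measured signal the original authors judged statistically different from baseline, and non-responsive (inactive) to the remainder.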

[2] = target: T2, OR51I2 (Homo sapiens) (UniProt Q9H344)
T2 sequence (whole entry): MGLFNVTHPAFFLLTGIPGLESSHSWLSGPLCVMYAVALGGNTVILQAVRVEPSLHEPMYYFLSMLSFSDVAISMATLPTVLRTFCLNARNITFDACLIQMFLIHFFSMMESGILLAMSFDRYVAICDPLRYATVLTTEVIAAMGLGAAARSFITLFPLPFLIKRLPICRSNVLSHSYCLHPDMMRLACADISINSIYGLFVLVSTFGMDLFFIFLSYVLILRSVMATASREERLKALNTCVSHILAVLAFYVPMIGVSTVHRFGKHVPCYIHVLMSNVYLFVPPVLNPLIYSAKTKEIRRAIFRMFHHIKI
Procedure, shortened: as §1

[3] = target: T3, OR51J1 (Homo sapiens) (UniProt Q9H342)
T3 sequence (whole entry): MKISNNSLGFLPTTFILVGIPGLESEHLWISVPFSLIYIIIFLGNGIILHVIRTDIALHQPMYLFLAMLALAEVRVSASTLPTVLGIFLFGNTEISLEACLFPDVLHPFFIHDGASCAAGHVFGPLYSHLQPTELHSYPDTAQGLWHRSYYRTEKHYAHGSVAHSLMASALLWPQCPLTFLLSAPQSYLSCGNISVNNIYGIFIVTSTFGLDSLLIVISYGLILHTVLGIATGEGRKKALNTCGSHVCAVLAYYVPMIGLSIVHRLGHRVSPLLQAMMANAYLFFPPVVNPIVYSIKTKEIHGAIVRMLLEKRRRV
Procedure, shortened: as §1

[4] = target: T4, OR51M1 (Homo sapiens) (UniProt Q9H341)
T4 sequence (whole entry): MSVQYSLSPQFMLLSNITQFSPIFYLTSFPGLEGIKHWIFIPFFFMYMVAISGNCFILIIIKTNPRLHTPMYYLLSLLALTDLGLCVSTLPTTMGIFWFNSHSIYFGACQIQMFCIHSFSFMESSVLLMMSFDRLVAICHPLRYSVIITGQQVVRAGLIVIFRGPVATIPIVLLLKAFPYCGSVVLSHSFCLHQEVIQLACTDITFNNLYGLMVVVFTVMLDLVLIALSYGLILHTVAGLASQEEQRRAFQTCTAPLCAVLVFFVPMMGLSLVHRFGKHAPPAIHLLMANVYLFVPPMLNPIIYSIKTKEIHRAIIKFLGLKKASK
Procedure, shortened: as §1

[5] = target: T5, OR51Q1 (Homo sapiens) (UniProt Q8NH59)
T5 sequence (whole entry): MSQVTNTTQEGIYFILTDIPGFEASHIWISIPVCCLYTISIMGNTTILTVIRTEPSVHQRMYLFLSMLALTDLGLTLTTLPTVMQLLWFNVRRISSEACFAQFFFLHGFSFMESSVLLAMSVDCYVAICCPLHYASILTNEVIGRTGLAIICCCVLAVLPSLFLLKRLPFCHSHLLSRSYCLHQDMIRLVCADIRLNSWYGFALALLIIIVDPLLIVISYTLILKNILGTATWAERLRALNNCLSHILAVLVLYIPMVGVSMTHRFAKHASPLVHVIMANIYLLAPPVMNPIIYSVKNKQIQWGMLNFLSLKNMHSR
Procedure, shortened: as §1

[6] = target: T6, OR51S1 (Homo sapiens) (UniProt Q8NGJ8)
T6 sequence (whole entry): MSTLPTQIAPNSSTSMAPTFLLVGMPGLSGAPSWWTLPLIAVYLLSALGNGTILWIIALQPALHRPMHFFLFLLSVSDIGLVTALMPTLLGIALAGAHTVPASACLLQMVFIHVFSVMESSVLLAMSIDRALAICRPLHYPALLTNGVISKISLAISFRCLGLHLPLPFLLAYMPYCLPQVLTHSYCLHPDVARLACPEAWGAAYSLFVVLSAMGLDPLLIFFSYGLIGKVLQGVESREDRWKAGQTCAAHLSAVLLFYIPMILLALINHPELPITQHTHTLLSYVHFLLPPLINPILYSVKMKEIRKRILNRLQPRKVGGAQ
Procedure, shortened: as §1

[7] = target: T7, OR51T1 (Homo sapiens) (UniProt Q8NGJ9)
T7 sequence (whole entry): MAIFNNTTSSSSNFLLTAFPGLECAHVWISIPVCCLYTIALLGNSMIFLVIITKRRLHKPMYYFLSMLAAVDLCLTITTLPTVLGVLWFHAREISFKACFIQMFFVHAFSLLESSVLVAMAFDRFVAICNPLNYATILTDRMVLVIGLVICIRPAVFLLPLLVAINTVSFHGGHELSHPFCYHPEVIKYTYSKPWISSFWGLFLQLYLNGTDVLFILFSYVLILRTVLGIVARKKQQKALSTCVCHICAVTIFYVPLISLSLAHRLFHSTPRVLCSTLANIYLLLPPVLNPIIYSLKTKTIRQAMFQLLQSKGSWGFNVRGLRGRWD
Procedure, shortened: as §1

[8] = target: T8, OR51V1 (Homo sapiens) (UniProt Q9H2C8)
T8 sequence (whole entry): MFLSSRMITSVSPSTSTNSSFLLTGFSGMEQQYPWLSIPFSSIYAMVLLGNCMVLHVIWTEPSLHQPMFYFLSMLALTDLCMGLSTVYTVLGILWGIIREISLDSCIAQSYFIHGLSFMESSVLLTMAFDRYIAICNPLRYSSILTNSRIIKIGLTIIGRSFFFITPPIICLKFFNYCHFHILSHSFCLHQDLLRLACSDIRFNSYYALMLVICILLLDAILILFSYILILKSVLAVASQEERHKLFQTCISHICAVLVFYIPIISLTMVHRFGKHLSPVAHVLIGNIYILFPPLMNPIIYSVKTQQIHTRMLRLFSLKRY
Procedure, shortened: as §1

[9] = target: T9, OR52A1 (Homo sapiens) (UniProt Q9UKL2)
T9 sequence (whole entry): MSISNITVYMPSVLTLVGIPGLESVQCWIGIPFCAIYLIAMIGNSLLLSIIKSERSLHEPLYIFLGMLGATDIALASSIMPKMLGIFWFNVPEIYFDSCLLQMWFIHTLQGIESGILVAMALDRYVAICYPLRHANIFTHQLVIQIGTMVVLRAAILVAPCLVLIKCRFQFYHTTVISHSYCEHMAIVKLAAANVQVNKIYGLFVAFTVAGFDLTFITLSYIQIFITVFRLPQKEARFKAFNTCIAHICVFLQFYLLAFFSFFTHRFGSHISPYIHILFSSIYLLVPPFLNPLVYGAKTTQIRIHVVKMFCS
Procedure, shortened: as §1

[10] = target: T10, OR52A4P (Homo sapiens) (UniProt A6NMU1)
T10 sequence (whole entry): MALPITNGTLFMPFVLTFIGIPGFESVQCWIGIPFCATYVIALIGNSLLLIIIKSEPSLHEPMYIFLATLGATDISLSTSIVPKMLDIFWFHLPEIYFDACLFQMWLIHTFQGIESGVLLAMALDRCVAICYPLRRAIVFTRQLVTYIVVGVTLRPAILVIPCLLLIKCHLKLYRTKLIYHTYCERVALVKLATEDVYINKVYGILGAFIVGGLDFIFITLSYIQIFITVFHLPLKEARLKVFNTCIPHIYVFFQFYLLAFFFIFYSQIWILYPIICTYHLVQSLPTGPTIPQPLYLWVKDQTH
Procedure, shortened: as §1

[11] = target: T11, OR52A5 (Homo sapiens) (UniProt Q9H2C5)
T11 sequence (whole entry): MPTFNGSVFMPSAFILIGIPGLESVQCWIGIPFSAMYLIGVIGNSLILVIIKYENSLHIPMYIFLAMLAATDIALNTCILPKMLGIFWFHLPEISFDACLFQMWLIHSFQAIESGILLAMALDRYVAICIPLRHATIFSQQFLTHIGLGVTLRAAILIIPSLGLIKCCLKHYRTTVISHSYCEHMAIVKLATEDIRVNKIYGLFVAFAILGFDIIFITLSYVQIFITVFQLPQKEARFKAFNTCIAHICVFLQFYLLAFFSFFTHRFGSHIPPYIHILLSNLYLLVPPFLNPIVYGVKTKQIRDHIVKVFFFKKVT
Procedure, shortened: as §1

[12] = target: T12, OR52B2 (Homo sapiens) (UniProt Q96RD2)
T12 sequence (whole entry): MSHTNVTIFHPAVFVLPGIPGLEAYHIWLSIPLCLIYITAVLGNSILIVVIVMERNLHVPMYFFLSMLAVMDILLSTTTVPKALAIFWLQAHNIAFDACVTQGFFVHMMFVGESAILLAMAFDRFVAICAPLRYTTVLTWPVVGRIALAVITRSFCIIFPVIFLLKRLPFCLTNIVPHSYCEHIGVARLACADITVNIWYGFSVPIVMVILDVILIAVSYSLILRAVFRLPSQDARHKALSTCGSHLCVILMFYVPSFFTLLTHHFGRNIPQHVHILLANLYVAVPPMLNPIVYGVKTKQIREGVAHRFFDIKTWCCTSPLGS
Procedure, shortened: as §1

[13] = target: T13, OR52B4 (Homo sapiens) (UniProt Q8NGK2)
T13 sequence (whole entry): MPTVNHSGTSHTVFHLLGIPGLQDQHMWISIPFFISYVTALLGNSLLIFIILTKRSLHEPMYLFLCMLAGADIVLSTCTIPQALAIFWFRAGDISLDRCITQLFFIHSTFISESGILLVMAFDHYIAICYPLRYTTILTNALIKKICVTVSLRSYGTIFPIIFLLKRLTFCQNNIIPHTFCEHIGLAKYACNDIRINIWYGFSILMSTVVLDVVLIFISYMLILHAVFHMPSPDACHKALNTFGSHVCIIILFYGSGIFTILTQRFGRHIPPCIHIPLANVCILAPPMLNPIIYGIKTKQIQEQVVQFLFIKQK
Procedure, shortened: as §1

[14] = target: T14, OR52B6 (Homo sapiens) (UniProt Q8NGF0)
T14 sequence (whole entry): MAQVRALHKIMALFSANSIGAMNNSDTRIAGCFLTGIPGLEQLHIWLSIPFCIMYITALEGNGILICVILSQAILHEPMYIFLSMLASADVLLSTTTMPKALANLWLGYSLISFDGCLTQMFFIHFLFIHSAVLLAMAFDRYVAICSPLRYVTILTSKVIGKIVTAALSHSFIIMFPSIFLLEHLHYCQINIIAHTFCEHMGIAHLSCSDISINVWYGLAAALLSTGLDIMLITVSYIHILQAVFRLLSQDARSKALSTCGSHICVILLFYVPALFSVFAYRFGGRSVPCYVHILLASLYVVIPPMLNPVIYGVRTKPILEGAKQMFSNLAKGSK
Procedure, shortened: as §1

[15] = target: T15, OR52D1 (Homo sapiens) (UniProt Q9H346)
T15 sequence (whole entry): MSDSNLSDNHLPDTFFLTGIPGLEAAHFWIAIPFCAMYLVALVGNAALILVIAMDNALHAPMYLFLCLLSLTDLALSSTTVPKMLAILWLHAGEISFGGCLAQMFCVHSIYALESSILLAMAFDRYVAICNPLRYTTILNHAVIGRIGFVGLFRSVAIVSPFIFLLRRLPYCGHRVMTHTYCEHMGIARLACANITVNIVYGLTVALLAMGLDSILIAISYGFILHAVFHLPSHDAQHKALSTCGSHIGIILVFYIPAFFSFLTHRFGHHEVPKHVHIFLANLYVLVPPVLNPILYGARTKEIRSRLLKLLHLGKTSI
Procedure, shortened: as §1

[16] = target: OR52E1 (Homo sapiens) (UniProt Q8NGJ3)
Procedure, shortened: as §1

[17] = target: OR52E2 (Homo sapiens) (UniProt Q8NGJ4)
Procedure, shortened: as §1

[18] = target: OR52E4 (Homo sapiens) (UniProt Q8NGH9)
Procedure, shortened: as §1

[19] = target: OR52E5 (Homo sapiens) (UniProt Q8NH55)
Procedure, shortened: as §1

[20] = target: OR52E6 (Homo sapiens) (UniProt Q96RD3)
Procedure, shortened: as §1

Measured: odorant receptor agonist call;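 note: active if original authors judged signal statistically different from baseline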

Chain of OR52E4 (Homo sapiens) (Q8NGH9 whole entry): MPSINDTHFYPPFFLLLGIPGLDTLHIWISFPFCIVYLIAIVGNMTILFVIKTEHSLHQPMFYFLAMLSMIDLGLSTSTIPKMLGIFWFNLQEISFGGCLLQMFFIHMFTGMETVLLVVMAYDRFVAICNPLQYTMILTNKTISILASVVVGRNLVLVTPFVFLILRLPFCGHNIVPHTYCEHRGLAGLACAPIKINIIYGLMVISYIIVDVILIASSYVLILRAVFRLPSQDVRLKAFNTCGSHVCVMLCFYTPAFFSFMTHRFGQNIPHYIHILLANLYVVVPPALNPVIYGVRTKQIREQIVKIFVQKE
Chain of OR52E6 (Homo sapiens) (Q96RD3 whole entry): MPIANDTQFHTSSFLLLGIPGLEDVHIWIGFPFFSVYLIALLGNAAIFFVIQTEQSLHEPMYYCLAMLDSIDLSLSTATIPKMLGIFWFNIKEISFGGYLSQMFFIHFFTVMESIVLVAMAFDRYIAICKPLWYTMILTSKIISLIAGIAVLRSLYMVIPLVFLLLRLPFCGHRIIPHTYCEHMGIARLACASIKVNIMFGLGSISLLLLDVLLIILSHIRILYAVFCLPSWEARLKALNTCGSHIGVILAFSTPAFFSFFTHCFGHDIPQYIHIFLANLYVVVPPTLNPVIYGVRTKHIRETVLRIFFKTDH
Chain of OR52E1 (Homo sapiens) (Q8NGJ3 whole entry): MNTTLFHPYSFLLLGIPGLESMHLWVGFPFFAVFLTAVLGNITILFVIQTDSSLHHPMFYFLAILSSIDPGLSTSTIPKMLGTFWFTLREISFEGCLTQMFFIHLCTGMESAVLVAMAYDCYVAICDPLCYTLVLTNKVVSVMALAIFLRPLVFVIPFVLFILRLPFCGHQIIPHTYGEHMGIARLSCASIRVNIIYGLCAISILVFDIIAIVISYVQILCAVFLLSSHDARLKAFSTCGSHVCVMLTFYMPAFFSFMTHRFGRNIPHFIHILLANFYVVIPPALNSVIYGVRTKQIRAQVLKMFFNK
Chain of OR52E2 (Homo sapiens) (Q8NGJ4 whole entry): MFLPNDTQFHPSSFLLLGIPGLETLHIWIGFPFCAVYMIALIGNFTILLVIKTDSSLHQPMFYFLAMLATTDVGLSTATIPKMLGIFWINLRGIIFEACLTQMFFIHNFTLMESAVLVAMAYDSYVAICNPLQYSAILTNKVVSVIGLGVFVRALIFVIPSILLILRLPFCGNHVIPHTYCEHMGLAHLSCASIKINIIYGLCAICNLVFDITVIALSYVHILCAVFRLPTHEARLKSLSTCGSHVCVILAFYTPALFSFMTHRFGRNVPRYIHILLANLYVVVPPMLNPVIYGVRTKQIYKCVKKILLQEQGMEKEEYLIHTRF
Chain of OR52E5 (Homo sapiens) (Q8NH55 whole entry): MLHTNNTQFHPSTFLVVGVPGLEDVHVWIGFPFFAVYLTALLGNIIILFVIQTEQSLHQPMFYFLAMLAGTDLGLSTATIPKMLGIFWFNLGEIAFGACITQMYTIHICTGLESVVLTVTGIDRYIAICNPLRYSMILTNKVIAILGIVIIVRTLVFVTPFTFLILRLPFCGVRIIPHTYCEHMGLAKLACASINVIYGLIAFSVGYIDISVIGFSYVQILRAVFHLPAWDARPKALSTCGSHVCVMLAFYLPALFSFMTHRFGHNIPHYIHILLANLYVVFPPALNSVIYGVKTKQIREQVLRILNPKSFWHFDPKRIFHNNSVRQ

CCCCCCCCCS
inactive: [1]

CCCCC(=O)O
inactive: [1]

CC1CCCCCCCCCCCCC(=O)C1 (centres undefined)
inactive: [2] | [3] | [1] | [4] | [5] | [6] | [7] | [8] | [9] | [10] | [11] | [12] | [13] | [14] | [15] | [16] | [17] | [18] | [19] | [20]

CC1=C(O)C(=O)OC1C (centres undefined)
inactive: [2] | [3] | [1] | [4] | [5] | [6] | [8] | [9] | [11] | [12] | [13] | [14] | [15] | [16] | [17] | [18] | [20]
